Published values from different studies.
Each line is one published result; the experiments were not run side by side.
Target: Mitogen-activated protein kinase kinase kinase kinase 4 (MAP4K4, Homo sapiens, UniProt O95819)

| Structure (SMILES) | observed | mode | method | concentration | measurement | value |
| --- | --- | --- | --- | --- | --- | --- |
| COc1ncccc1-c1cnn2ccc(N3CCN(C(=O)OC(C)C)CC3)nc12 | binding | – | competition with immobilised ligand | 1 µM | remaining binding | 83% |
| Cn1cc(-c2cccc(N3CCc4c(sc5c4CC(C)(C)C5)C3=O)c2CO)cc(Nc2ccncn2)c1=O | enzyme activity | inhibitor | – | 1 µM | inhibition | 4% |
| Cc1nn(C)cc1-c1nc2c(N3CCN(Cc4ccc(Cl)cc4)CC3)c(Cl)cnc2[nH]1 | binding | – | competition with immobilised ligand | 1 µM | remaining binding | 88% |
| Nc1ncc(-c2nc(N3CCOCC3)nc(N3CCOCC3)n2)c(C(F)F)n1 | binding | – | competition with immobilised ligand | 10 µM | remaining binding | 100% |
| Cn1cc(-c2cc(F)cc(N3CCn4c(cc5c4CCCC5)C3=O)c2CO)cc(Nc2ccc(N3CCN(C4COC4)CC3)cn2)c1=O | enzyme activity | inhibitor | – | 0.1 µM | inhibition | 23% |
| N#CC1(c2ccccn2)CCN(Cc2cc(C(=O)O)c(=O)n3ccccc23)CC1 | cell-free assay | – | competition with immobilised ligand | 1 µM | remaining binding | 87% |
| O=c1[nH]c2ccccc2n1C1CCN(Cc2ccc(-c3[nH]c4cc5ncnc5cc4nc3-c3ccccc3)cc2)CC1 | cell-free assay | – | – | 0.5 µM | remaining signal | 99.5% |
| Cn1cncc1[C@](O)(COc1ccc(C#N)cc1-c1ccc(OC(F)(F)F)cc1)c1ccc(C#N)cc1 | cell-free assay | – | competition with immobilised ligand | 1 µM | remaining binding | 100% |
| CC(C)(C)c1cc(C=C(C#N)C#N)cc(Br)c1O | enzyme activity | inhibitor | – | 0.5 µM | remaining activity | 96.2% |
